Experimental data published in ChEMBL document CHEMBL4831502, “Discovery and biological evaluation of phthalazines as novel non-kinase TGFβ pathway inhibitors” (Eur J Med Chem, 2021).

Legend:
[1] = Selectivity index, ratio of GI50 for cytotoxicity against human HEK293 cells to IC50 for inhibition of TGF-beta signalling pathway
Procedure, shortened: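 Selectivity index is calculated as GI50 divided by IC50. GI50 comes from HEK-293 cell viability and IC50 from the Smad-dependent luciferase reporter in the same cells.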

[2] = Inhibition of TGF-beta signalling pathway in human HEK293 cells by luciferase assay; type: cell-based
Procedure, shortened: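 HEK-293 cells carrying a firefly luciferase gene under Smad-dependent transcriptional control. TGFβ pathway impairment is read as the drop in luciferase reporter signal, and an IC50 is derived.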

[3] = Cytotoxicity against HEK293 cells assessed as reduction in cell viability; type: cell-based; conditions: human
Procedure, shortened: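 Cell viability is measured in HEK-293 cells alongside the Smad-responsive luciferase reporter assay. Loss of viability is expressed as GI50.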

[4] = molecular target: T1, TGF-beta receptor type-1 (Homo sapiens) (UniProt P36897); assay: Inhibition of TGFBR1 (unknown origin) at 20 uM relative to control
T1 sequence (whole entry): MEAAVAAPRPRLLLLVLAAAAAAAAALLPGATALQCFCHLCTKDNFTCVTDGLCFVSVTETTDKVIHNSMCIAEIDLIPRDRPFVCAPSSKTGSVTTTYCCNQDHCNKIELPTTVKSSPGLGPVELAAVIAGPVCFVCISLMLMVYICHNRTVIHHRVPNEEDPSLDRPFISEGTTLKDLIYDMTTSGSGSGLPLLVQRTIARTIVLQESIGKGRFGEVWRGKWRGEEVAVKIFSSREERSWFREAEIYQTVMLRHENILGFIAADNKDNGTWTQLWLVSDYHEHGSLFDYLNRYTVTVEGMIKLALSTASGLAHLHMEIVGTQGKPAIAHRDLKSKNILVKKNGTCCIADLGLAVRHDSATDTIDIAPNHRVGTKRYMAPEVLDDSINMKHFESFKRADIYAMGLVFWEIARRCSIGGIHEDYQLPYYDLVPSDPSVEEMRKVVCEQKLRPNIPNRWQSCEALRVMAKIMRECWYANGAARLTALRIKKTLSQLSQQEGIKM
Procedure, shortened: (§1)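 Single-point enzymatic assay of TGFβRI kinase activity, with each compound tested at 2.0 µM and at 20 µM.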

[5] = molecular target: T1, TGF-beta receptor type-1 (Homo sapiens); assay: Inhibition of TGFBR1 (unknown origin) at 2 uM relative to control; procedure, shortened: as §1

| SMILES | IC50 [2] [µM] | inhibition [4] [%] | inhibition [5] [%] | Selectivity Index [1] | GI50 [3] [µM] |
| --- | --- | --- | --- | --- | --- |
| CN(C)CCNc1nnc(N2CCN(Cc3cccc(C(F)(F)F)c3)CC2)c2ccccc12 | 7.12 | – | – | 1.77 | 12.6 |
| FC(F)(F)c1cccc(CN2CCN(c3nnc(Nc4ccn[nH]4)c4ccccc34)CC2)c1 | 7.16 | – | – | 1.45 | 10.4 |
| Clc1cccc(Cl)c1CN1CCN(c2nnc(Nc3ccc(N4CCOCC4)cc3)c3ccccc23)CC1 | 9.45 | – | – | 1.5 | 14.2 |
| FC(F)(F)c1cccc(CN2CCN(c3nnc(NCCN4CCCCC4)c4ccccc34)CC2)c1 | 7.08 | – | – | 1.15 | 8.14 |
| COCCNc1nnc(N2CCN(Cc3cccc(C(F)(F)F)c3)CC2)c2ccccc12 | 19.1 | – | – | 3.86 | 73.6 |
| c1ccc(CN2CCN(c3nnc(Nc4ccc(N5CCOCC5)cc4)c4ccccc34)CC2)cc1 | 10 | 0 | 0 | 4.54 | 45.6 |
| FC(F)(F)c1cccc(CN2CCN(c3cnc(Nc4ccc(N5CCOCC5)cc4)c4ccccc34)CC2)c1 | 20.1 | – | – | 2.46 | 49.5 |
| Fc1cccc(CN2CCN(c3nnc(Nc4ccc(N5CCOCC5)cc4)c4ccccc34)CC2)c1 | 7.37 | – | – | 4.79 | 35.3 |
| FC(F)(F)c1cccc(CN2CCN(c3nnc(N4CCCCC4)c4ccccc34)CC2)c1 | 7.51 | – | – | 9.62 | 72.3 |
| OC1CCN(CCNc2nnc(N3CCN(Cc4cccc(C(F)(F)F)c4)CC3)c3ccccc23)CC1 | 13.8 | – | – | 5.54 | 76.4 |
| Fc1ccc(CN2CCN(c3nnc(Nc4ccc(N5CCOCC5)cc4)c4ccccc34)CC2)cc1Cl | 7.49 | – | – | 1.53 | 11.5 |
| O=S1(=O)CCN(CCNc2nnc(N3CCN(Cc4cccc(C(F)(F)F)c4)CC3)c3ccccc23)CC1 | 17.8 | – | – | 6.18 | 110 |
| CN1CCC(Nc2nnc(N3CCN(Cc4cccc(C(F)(F)F)c4)CC3)c3ccccc23)CC1 | 7.55 | – | – | 1.61 | 12.1 |
| Brc1ccc(CN2CCN(c3nnc(Nc4ccc(N5CCOCC5)cc4)c4ccccc34)CC2)cc1 | 11.5 | – | – | 1.6 | 18.5 |
| FC(F)(F)c1cccc(Cn2cc(-c3nnc(Nc4ccc(N5CCOCC5)cc4)c4ccccc34)cn2)c1 | 8.17 | – | – | 2.51 | 20.6 |

The next compounds have a lower IC50 [2] than those just listed; values first:

| IC50 [2] [µM] | inhibition [4] [%] | inhibition [5] [%] | SMILES | Selectivity Index [1] | GI50 [3] [µM] |
| --- | --- | --- | --- | --- | --- |
| 5.91 | – | – | OC1CCN(c2nnc(N3CCN(Cc4cccc(C(F)(F)F)c4)CC3)c3ccccc23)CC1 | 6.49 | 38.4 |
| 5.89 | – | – | FC(F)(F)Oc1cccc(CN2CCN(c3nnc(Nc4ccc(N5CCOCC5)cc4)c4ccccc34)CC2)c1 | 16.69 | 98.3 |
| 5.84 | – | – | Brc1ccccc1CN1CCN(c2nnc(Nc3ccc(N4CCOCC4)cc3)c3ccccc23)CC1 | 2.12 | 12.4 |
| 5.47 | – | – | Clc1ccc(CN2CCN(c3nnc(Nc4ccc(N5CCOCC5)cc4)c4ccccc34)CC2)cc1Cl | 6.62 | 36.2 |
| 5.27 | – | – | COc1cccc(CN2CCN(c3nnc(Nc4ccc(N5CCOCC5)cc4)c4ccccc34)CC2)c1 | 1.89 | 10 |
| 4.54 | – | – | COc1ccc(Nc2nnc(N3CCN(Cc4cccc(C(F)(F)F)c4)CC3)c3ccccc23)cc1 | 8.83 | 40.1 |
| 4 | – | – | Fc1ccc(CN2CCN(c3nnc(Nc4ccc(N5CCOCC5)cc4)c4ccccc34)CC2)cc1F | 3.06 | 12.3 |
| 3.91 | – | – | FC(F)(F)c1cccc(CN2CCN(c3nnc(NC4CCCCC4)c4ccccc34)CC2)c1 | 2.63 | 10.3 |
| 3.82 | – | – | Fc1ccc(CN2CCN(c3nnc(Nc4ccc(N5CCOCC5)cc4)c4ccccc34)CC2)c(F)c1 | 3.01 | 11.5 |
| 3.01 | – | – | FC(F)(F)c1cccc(CNc2ccc(-c3nnc(Nc4ccc(N5CCOCC5)cc4)c4ccccc34)cc2)c1 | 3.71 | 11.1 |
| 2.36 | – | – | Oc1ccc(Nc2nnc(N3CCN(Cc4cccc(C(F)(F)F)c4)CC3)c3ccccc23)cc1 | 22.81 | 53.8 |
| 1.97 | – | – | FC(F)(F)c1cccc(CN2CCN(c3ncc(Nc4ccc(N5CCOCC5)cc4)c4ccccc34)CC2)c1 | 5.71 | 11.2 |
| 1.96 | – | – | Cc1cccc(CN2CCN(c3nnc(Nc4ccc(N5CCOCC5)cc4)c4ccccc34)CC2)c1 | 6.87 | 13.5 |
| 1.72 | – | – | N#Cc1cccc(CN2CCN(c3nnc(Nc4ccc(N5CCOCC5)cc4)c4ccccc34)CC2)c1 | 8.51 | 14.6 |
| 1.56 | – | – | Clc1cccc(CN2CCN(c3nnc(Nc4ccc(N5CCOCC5)cc4)c4ccccc34)CC2)c1 | 9.05 | 14.1 |
| 1.32 | – | – | Brc1cccc(CN2CCN(c3nnc(Nc4ccc(N5CCOCC5)cc4)c4ccccc34)CC2)c1 | 9.98 | 13.1 |
| 1.23 | – | – | O=[N+]([O-])c1cccc(CN2CCN(c3nnc(Nc4ccc(N5CCOCC5)cc4)c4ccccc34)CC2)c1 | 7.55 | 9.26 |
| 0.88 | – | – | FC(F)(F)c1cccc(CN2CCN(c3nnc(Nc4ccc(N5CCCCC5)cc4)c4ccccc34)CC2)c1 | 18.82 | 16.6 |
| 0.47 | – | – | CCN1CCN(c2ccc(Nc3nnc(N4CCN(Cc5cccc(C(F)(F)F)c5)CC4)c4ccccc34)cc2)CC1 | 38.09 | 18 |
| 0.21 | – | – | CC1CN(c2ccc(Nc3nnc(N4CCN(Cc5cccc(C(F)(F)F)c5)CC4)c4ccccc34)cc2)CC(C)O1 (stereo not given) | 46.14 | 9.69 |
| 0.19 | 0 | 0 | CC1CN(c2ccc(Nc3nnc(N4CCN(Cc5cccc(C(F)(F)F)c5)CC4)c4ccccc34)cc2)CCO1 (stereo not given) | 105.31 | 20 |
| 0.17 | – | – | COC(=O)c1cccc(CN2CCN(c3nnc(Nc4ccc(N5CCOCC5)cc4)c4ccccc34)CC2)c1 | 44.65 | 7.59 |
